Data: ChEMBL document CHEMBL1156229, “Pharmacophore development and application toward the identification of novel, small-molecule autotaxin inhibitors” (J Med Chem, 2010)

What follows are compounds tested against Autotaxin (Homo sapiens, UniProt Q13822) (assay: Inhibition of human recombinant C-terminal FLAG-tagged autotaxin expressed in baculovirus-infected Sf9 cells assessed as FS-3 hydrolysis at 10 uM relative to control).
Procedure, shortened: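 Single-dose screen: inhibitor 10 μM final, purified recombinant human ATX 8.3 nM, FS-3 1 μM, fatty acid free BSA 30 μM in Tris pH 8 buffer (1 mM MgCl2, 1 mM CaCl2, 3 mM KCl, 140 mM NaCl), 37 °C. Fluorescence (ex 485/em 538) read every 2 min; percent activity vs vehicle after no-ATX subtraction at 1 h; mean ± SD of three wells.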

Row | inhibition [%] | Compound
1 | 17 | CC(=O)Nc1cc(S(=O)(=O)O)cc2cc(S(=O)(=O)O)c(/N=N/c3ccc(C(=O)Nc4ccc(S(=O)(=O)O)cc4)cc3)c(O)c12
2 | 22 | Nc1ccc2cc(S(=O)(=O)O)cc(O)c2c1/N=N/c1ccc(NC(=O)Nc2ccc(/N=N/c3c(N)ccc4cc(S(=O)(=O)O)cc(O)c34)c(S(=O)(=O)O)c2)cc1S(=O)(=O)O
3 | 29 | O=C(Nc1cccc(C(=O)Nc2ccc3cc(S(=O)(=O)O)cc(S(=O)(=O)O)c3c2)c1)Nc1cccc(C(=O)Nc2ccc3cc(S(=O)(=O)O)cc(S(=O)(=O)O)c3c2)c1
4 | 20 | Nc1ccc(NC(=O)c2ccc(C(=O)Nc3ccc4c(O)cc(S(=O)(=O)O)cc4c3)cc2)cc1
5 | 12 | O=C1/C(=C2\Nc3ccc(S(=O)(=O)O)cc3C2=O)Nc2ccc(S(=O)(=O)O)cc21
6 | 2 | COc1cc(/N=N/c2c(C)cc(C)cc2S(=O)(=O)O)c(C)cc1/N=N/c1c(S(=O)(=O)O)cc2cc(Nc3ccccc3)ccc2c1O
7 | 1 | O=S(=O)(O)c1ccc(/N=N/Nc2ccc(S(=O)(=O)O)cc2)cc1
8 | 4 | COc1ccc(NS(=O)(=O)c2ccc(NC(CNC(C)S(=O)(=O)O)S(=O)(=O)O)cc2)cc1 (configuration not stated)
9 | 0 | O=C(Nc1ccc2cc(S(=O)(=O)O)cc(S(=O)(=O)O)c2c1)Nc1ccc2cc(S(=O)(=O)O)cc(S(=O)(=O)O)c2c1
10 | 1 | O=C(Nc1ccc(S(=O)(=O)O)cc1)c1ccc(/N=N/c2cc(S(=O)(=O)O)c3ccccc3c2O)cc1
11 | 21 | COc1cc(/N=N/c2cccc(S(=O)(=O)O)c2)ccc1NC(=O)Nc1ccc(/N=N/c2ccc(O)c(C(=O)O)c2)cc1
12 | 49 | Cc1[nH]n(-c2cc(S(=O)(=O)O)ccc2O)c(=O)c1/N=N/c1c(NC(=O)c2ccc(N)cc2)ccc2cc(S(=O)(=O)O)ccc12
13 | -1 | COc1cc(S(=O)(=O)O)ccc1/N=N/C(=N\Nc1ccc(S(=O)(=O)O)cc1OC)C(N)=O
14 | 5 | Nc1ccc(C(=O)Nc2ccc(C(=O)Nc3ccc4cc(S(=O)(=O)O)cc(S(=O)(=O)O)c4c3)cc2)cc1
15 | 35 | Cc1cc(/N=N/c2ccc(/C=C/c3ccc(/N=N/c4cc(C)c(N)c(/N=N/c5ccc(S(=O)(=O)O)cc5)c4N)cc3S(=O)(=O)O)c(S(=O)(=O)O)c2)c(N)c(/N=N/c2ccc(S(=O)(=O)O)cc2)c1N
16 | 33 | Nc1cccc(/N=N/c2c(S(=O)(=O)O)cc3cc(Nc4ccc5c(O)c(/N=N/c6cccc(N)c6)c(S(=O)(=O)O)cc5c4)ccc3c2O)c1
17 | 13 | Cc1cc(C)c(S(=O)(=O)O)c(C)c1Nc1ccc(Nc2c(C)cc(C)c(S(=O)(=O)O)c2C)c2c1C(=O)c1ccccc1C2=O
18 | 32 | Nc1cccc(/N=N/c2c(S(=O)(=O)O)cc3cc(NC(=O)Nc4ccc5c(O)c(/N=N/c6cccc(N)c6)c(S(=O)(=O)O)cc5c4)ccc3c2O)c1
19 | 30 | Nc1ccc2c(O)c(/N=N/c3ccc4c(O)cc(S(=O)(=O)O)cc4c3)c(S(=O)(=O)O)cc2c1
20 | 39 | Nc1ccc(C(=O)Nc2cccc(C(=O)Nc3ccc4c(O)c(/N=N/c5ccc(/N=N/c6ccc(S(=O)(=O)O)cc6)cc5)c(S(=O)(=O)O)cc4c3)c2)cc1
21 | 8 | COc1ccc(/C=N/NC(=N)C(=N)N/N=C/c2ccc(OC)c(S(=O)(=O)O)c2)cc1S(=O)(=O)O
22 | 1 | NC(Cc1ccc(O)cc1)C(=O)NCCS(=O)(=O)O (configuration not stated)
23 | 0 | O=C(Nc1cc(O)ccc1Oc1cc(O)c(O)cc1S(=O)(=O)O)Nc1cc(O)ccc1Oc1cc(O)c(O)cc1S(=O)(=O)O
24 | 39 | CCOc1cc(-c2ccc(/N=N/c3c(S(=O)(=O)O)cc4ccc(N)cc4c3O)cc2)ccc1/N=N/c1c(S(=O)(=O)O)cc2ccc(N)cc2c1O
25 | 8 | Cc1ccc(Nc2ccc(Nc3ccc(C)cc3S(=O)(=O)O)c3c2C(=O)c2ccccc2C3=O)c(S(=O)(=O)O)c1
26 | 4 | Cc1ccc(Nc2cccc3c2C(=O)c2cccc(Nc4ccc(C)c(S(=O)(=O)O)c4)c2C3=O)cc1S(=O)(=O)O
27 | 12 | Nc1ccc(C(=O)Nc2ccc(NC(=O)Nc3ccc(NC(=O)c4ccc(N)cc4)c(S(=O)(=O)O)c3)cc2S(=O)(=O)O)cc1
